Results published in BindingDB's records for doi:10.1021/jm4005048 (Northwestern University, 2013).
pIC50: −log10 of the molar value.

Biological target: Voltage-dependent L-type calcium channel subunit alpha-1C (Oryctolagus cuniculus, UniProt P15381)
Test: Antagonist activity at rabbit CaV1.2alpha1C transfected in HEK293 cells by FLIPR assay
Summary of the method: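 HEK293 cells stably transfected with rabbit CaV1.2α1C cDNA, plated at 4 × 10⁴ cells/well and cultured 4 days in DMEM with 10% FBS. Calcium influx is read on a FLIPR Tetra with a Fluo-8 no-wash calcium dye.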

Voltage-dependent L-type calcium channel subunit alpha-1C, sequence (P15381 whole entry): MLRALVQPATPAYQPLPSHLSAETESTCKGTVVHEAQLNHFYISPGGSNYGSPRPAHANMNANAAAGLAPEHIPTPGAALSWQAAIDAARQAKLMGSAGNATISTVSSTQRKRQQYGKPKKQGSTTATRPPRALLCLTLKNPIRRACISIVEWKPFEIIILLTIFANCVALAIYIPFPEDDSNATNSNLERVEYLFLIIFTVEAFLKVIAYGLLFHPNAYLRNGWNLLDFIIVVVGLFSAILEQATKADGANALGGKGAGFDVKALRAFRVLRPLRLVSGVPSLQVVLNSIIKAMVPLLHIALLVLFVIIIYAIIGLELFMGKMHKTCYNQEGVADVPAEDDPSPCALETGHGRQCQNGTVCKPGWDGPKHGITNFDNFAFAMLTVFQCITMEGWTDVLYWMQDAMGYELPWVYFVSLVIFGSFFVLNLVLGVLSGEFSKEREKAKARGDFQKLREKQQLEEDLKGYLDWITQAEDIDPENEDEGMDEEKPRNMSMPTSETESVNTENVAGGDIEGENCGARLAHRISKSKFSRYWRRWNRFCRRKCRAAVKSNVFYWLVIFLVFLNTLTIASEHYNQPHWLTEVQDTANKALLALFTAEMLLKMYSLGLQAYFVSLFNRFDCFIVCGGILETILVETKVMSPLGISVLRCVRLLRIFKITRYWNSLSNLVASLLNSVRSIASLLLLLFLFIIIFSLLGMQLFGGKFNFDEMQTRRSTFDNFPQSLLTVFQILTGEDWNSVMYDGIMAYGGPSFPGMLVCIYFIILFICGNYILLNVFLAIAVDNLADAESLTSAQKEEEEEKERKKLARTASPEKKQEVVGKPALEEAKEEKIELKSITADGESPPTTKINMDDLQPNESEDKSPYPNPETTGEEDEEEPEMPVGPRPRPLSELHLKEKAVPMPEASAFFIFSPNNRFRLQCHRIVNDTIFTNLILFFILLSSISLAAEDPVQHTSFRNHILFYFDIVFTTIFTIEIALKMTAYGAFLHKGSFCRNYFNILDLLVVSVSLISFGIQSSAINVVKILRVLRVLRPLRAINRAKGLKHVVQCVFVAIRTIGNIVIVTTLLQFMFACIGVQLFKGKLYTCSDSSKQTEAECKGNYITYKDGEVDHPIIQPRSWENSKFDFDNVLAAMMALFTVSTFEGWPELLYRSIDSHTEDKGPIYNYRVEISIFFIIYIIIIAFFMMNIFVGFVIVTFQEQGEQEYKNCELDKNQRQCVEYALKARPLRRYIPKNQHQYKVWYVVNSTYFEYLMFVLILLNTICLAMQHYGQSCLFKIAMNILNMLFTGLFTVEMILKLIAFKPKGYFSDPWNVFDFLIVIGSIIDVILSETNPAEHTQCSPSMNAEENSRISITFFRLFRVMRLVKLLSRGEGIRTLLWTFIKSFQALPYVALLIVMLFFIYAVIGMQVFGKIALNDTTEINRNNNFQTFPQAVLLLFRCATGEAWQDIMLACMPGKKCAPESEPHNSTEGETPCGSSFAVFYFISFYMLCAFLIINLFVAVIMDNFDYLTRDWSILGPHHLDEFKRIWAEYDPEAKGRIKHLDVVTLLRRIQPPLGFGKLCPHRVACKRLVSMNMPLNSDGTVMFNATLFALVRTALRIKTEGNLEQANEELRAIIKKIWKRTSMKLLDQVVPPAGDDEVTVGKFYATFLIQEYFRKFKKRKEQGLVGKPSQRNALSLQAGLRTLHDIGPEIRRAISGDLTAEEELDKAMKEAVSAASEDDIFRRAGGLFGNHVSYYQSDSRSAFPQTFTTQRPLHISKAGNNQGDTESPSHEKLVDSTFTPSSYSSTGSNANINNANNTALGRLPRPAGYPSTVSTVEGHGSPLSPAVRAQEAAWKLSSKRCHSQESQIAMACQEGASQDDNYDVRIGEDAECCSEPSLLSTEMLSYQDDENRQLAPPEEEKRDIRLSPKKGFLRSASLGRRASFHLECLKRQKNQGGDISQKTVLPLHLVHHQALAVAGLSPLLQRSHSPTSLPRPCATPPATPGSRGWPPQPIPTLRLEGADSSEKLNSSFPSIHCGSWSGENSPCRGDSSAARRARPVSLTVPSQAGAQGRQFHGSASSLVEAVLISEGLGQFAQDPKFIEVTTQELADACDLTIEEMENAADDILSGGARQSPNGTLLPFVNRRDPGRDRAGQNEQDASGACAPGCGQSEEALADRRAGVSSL

First: O=c1cc(O)n(CCc2cccc(C(F)(F)F)c2)c(=O)n1[C@@H]1C[C@@H]2CC[C@H]1C2
Second: O=c1cc(O)n(CCc2cccc(C(F)(F)F)c2)c(=O)n1[C@H]1C[C@H]2CC[C@@H]1C2
The pIC50 of the first is higher: 4.00 for the first, less than 4.00 for the second. The first is the more potent here.

Going from `CC(Cn1c(O)cc(=O)n(C2CC3CCC2C3)c1=O)c1cccc(Cl)c1` (stereo not given) to `O=c1cc(O)n(CCc2cccc(Cl)c2)c(=O)n1[C@@H]1C[C@@H]2CC[C@H]1C2`, the pIC50 falls from 5.29 to less than 4.00. The first is the more potent here.

Going from `CC(C)(Cn1c(O)cc(=O)n(C2CCCC2)c1=O)c1cccc(Cl)c1` to `O=c1cc(O)n(CCc2cccc(Cl)c2)c(=O)n1C1CCCC1`, the pIC50 falls from 4.90 to less than 4.00.

Compared with `O=c1cc(O)n(CC2(c3ccc(Cl)cc3)CC2)c(=O)n1C1CCCC1`, `C[C@H]1CCC[C@H]1n1c(=O)cc(O)n(CCc2ccc(Cl)cc2)c1=O` is higher in pIC50: less than 4.00 for the first, 5.00 for the second. The second is the more potent here.

First: COC(=O)[C@H](Cc1ccccc1)n1c(O)cc(=O)n(C2CCCC2)c1=O
Second: O=c1cc(O)n(CCC(c2ccccc2)c2ccccc2)c(=O)n1C1CCCC1
The pIC50 of the first is lower: less than 4.00 for the first, 5.33 for the second. The second is the more potent here.

`O=c1cc(O)n(-c2cccc(C(F)(F)F)c2)c(=O)n1C1CCCC1` and `C[C@H](C1CCCCC1)n1c(=O)cc(O)n(CCc2cccc(Cl)c2)c1=O` cannot be ordered by pIC50: less than 4.00 for the first, less than 4.00 for the second.

Compared with `C[C@H](c1cccc2ccccc12)n1c(O)cc(=O)n(CCc2cccc(Cl)c2)c1=O`, `C[C@@H](C1CCCCC1)n1c(=O)cc(O)n(CCc2cccc(Cl)c2)c1=O` is lower in pIC50: 5.00 for the first, less than 4.00 for the second.

Going from `CCOC(=O)[C@@H]1CCC[C@@H]1n1c(=O)cc(O)n(CCc2cccc(Cl)c2)c1=O` to `O=c1cc(O)n(CCc2cccc(Cl)c2)c(=O)n1[C@H]1CCC[C@@H]1O`, the pIC50 falls from 4.90 to less than 4.00. The first is the more potent here.

`O=C(O)[C@H]1CC[C@@H](n2c(=O)cc(O)n(CCc3cccc(Cl)c3)c2=O)C1` and `O=c1cc(O)n(CCc2cccc(Cl)c2)c(=O)n1[C@H]1C[C@H]2CC[C@@H]1C2` cannot be ordered by pIC50: less than 4.00 for the first, less than 4.00 for the second.

`C[C@H]1[C@H](n2c(=O)cc(O)n(CCc3ccc(Cl)cc3)c2=O)C[C@@H]2C[C@H]1C2(C)C` and `C[C@@H]1[C@@H](n2c(=O)cc(O)n(CCc3cccc(Cl)c3)c2=O)C[C@H]2C[C@@H]1C2(C)C` cannot be ordered by pIC50: less than 4.00 for the first, less than 4.00 for the second.

`CC1(C)[C@@H]2CC[C@H](Cn3c(=O)cc(O)n(CCc4ccc(Cl)cc4)c3=O)[C@H]1C2` and `O=c1cc(O)n(CCc2ccc(Cl)cc2)c(=O)n1C[C@H]1CCCO1` cannot be ordered by pIC50: less than 4.00 for the first, less than 4.00 for the second.

`CC1(C)[C@@H]2CC[C@@]1(C)[C@@H](n1c(=O)cc(O)n(CCc3ccc(Cl)cc3)c1=O)C2` and `CC1(C)[C@@H]2CC[C@@]1(C)[C@@H](n1c(=O)cc(O)n(CCc3cccc(Cl)c3)c1=O)C2` cannot be ordered by pIC50: less than 4.00 for the first, less than 4.00 for the second.

Going from `O=c1cc(O)n(CCc2ccc(Cl)cc2)c(=O)n1[C@H]1C[C@H]2CC[C@@H]1C2` to `C[C@@H]1CCC[C@@H]1n1c(=O)cc(O)n(CCc2ccc(Cl)cc2)c1=O`, the pIC50 rises from 4.00 to 5.29 (1.29 log units). The second is the more potent here.

`C[C@H](C1CCCCC1)n1c(=O)cc(O)n(CCc2ccc(Cl)cc2)c1=O` and `C[C@@H](C1CCCCC1)n1c(=O)cc(O)n(CCc2ccc(Cl)cc2)c1=O` cannot be ordered by pIC50: less than 4.00 for the first, less than 4.00 for the second.

Compared with `C[C@H]1[C@H](n2c(=O)cc(O)n(CCc3cccc(Cl)c3)c2=O)C[C@@H]2C[C@H]1C2(C)C`, `CC1(C)CCC[C@H]1n1c(=O)cc(O)n(CCc2cccc(Cl)c2)c1=O` is higher in pIC50: less than 4.00 for the first, 5.33 for the second. The second is the more potent here.
